Tests used:
Format in all cases: toxicity, cell-based
HEK-293T [1] = assay: Multiplex assay against HEK293T; details: human;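 for Population Tubulin-Different-Phenotype (%): share of the cells with healthy nuclei that show this phenotype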
Method in brief: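 Four dyes were applied at seeding to live cells: Hoechst33342, BioTracker Green Microtubule Cytoskeleton Dye, MitoTracker Red and Annexin V Alexa Fluor 680. Imaging after compound addition used a CQ1 microscope at 37°C and 5% CO2. CellPathfinder machine-learning gating then sorted cells into Hoechst high-intensity objects or normal cells, normal cells into healthy, pyknosed or fragmented nuclei, and pyknosed cells into mitotic or apoptotic, with tubulin, mitochondrial-mass and membrane-permeability phenotypes given as per cents of healthy-nucleus cells.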

HEK-293T [2] = assay: Incucyte cell viability with HEK293T; details: human, 10 µM, compound concentration 10 uM; note: filed as whole numbers so only -1 and 0 and 1 occur
Fibroblast = assay: Incucyte cell viability with human fibroblast; details: 10 µM, compound concentration 10 uM; note: filed as whole numbers so only -1 and 0 and 1 occur
[3] = 12 h, 1 µM, compound concentration 1 uM, replicate 1
[4] = 12 h, 1 µM, compound concentration 1 uM, replicate 2
[5] = 12 h, 10 µM, compound concentration 10 uM, replicate 1
[6] = 12 h, 10 µM, compound concentration 10 uM, replicate 2
[7] = 24 h, 1 µM, compound concentration 1 uM, replicate 1
[8] = 24 h, 1 µM, compound concentration 1 uM, replicate 2
[9] = 24 h, 10 µM, compound concentration 10 uM, replicate 1
[10] = 24 h, 10 µM, compound concentration 10 uM, replicate 2
[11] = 48 h, 1 µM, compound concentration 1 uM, replicate 1
[12] = 48 h, 1 µM, compound concentration 1 uM, replicate 2
[13] = 48 h, 10 µM, compound concentration 10 uM, replicate 1
[14] = 48 h, 10 µM, compound concentration 10 uM, replicate 2
[15] = 6 h, replicate number 1, timepoint 6 hours
[16] = 12 h, replicate number 1, timepoint 12 hours
[17] = 18 h, replicate number 1, timepoint 18 hours
[18] = 24 h, replicate number 1, timepoint 24 hours

With `Oc1cccc(-c2nc(N3CCOCC3)c3oc4ncccc4c3n2)c1` [PI-103] the “Population Apoptotic (%)” value (HEK-293T [1]; [3]) was 58%, the “Population Fragmented Nuclei (%)” value (HEK-293T [1]; [3]) was 6% and the “Population Healthy Nuclei (%)” value (HEK-293T [1]; [3]) was 16%. For the same compound, the “Population Hoechst High Intensity Objects (%)” value (HEK-293T [1]; [3]) was 21%, the “Population Membrane Permeable-Phenotype (%)” value (HEK-293T [1]; [3]) was 2% and the “Population Mitochondria Different-Phenotype (%)” value (HEK-293T [1]; [3]) was 85%. The “Population Mitotic Cells (%)” value (HEK-293T [1]; [3]) was 41%, the “Population Normal (%)” value (HEK-293T [1]; [3]) was 78% and the “Population Pyknosed Nuclei (%)” value (HEK-293T [1]; [3]) was 77%. For the same compound, the “Population Tubulin-Different-Phenotype (%)” value (HEK-293T [1]; [3]) was 82%, the “Total Cell Count” value (HEK-293T [1]; [3]) was 269 and the “Population Apoptotic (%)” value (HEK-293T [1]; [4]) was 51%. The “Population Fragmented Nuclei (%)” value (HEK-293T [1]; [4]) was 10%, the “Population Healthy Nuclei (%)” value (HEK-293T [1]; [4]) was 13% and the “Population Hoechst High Intensity Objects (%)” value (HEK-293T [1]; [4]) was 14%. The “Population Membrane Permeable-Phenotype (%)” value (HEK-293T [1]; [4]) was 10%, the “Population Mitochondria Different-Phenotype (%)” value (HEK-293T [1]; [4]) was 68% and the “Population Mitotic Cells (%)” value (HEK-293T [1]; [4]) was 48%. The “Population Normal (%)” value (HEK-293T [1]; [4]) was 85%, the “Population Pyknosed Nuclei (%)” value (HEK-293T [1]; [4]) was 76% and the “Population Tubulin-Different-Phenotype (%)” value (HEK-293T [1]; [4]) was 63%. For the same compound, the “Total Cell Count” value (HEK-293T [1]; [4]) was 161, the “Population Apoptotic (%)” value (HEK-293T [1]; [5]) was 72% and the “Population Fragmented Nuclei (%)” value (HEK-293T [1]; [5]) was 14%. The “Population Healthy Nuclei (%)” value (HEK-293T [1]; [5]) was 8%, the “Population Hoechst High Intensity Objects (%)” value (HEK-293T [1]; [5]) was 18% and the “Population Membrane Permeable-Phenotype (%)” value (HEK-293T [1]; [5]) was 11%. For the same compound, the “Population Mitochondria Different-Phenotype (%)” value (HEK-293T [1]; [5]) was 94%, the “Population Mitotic Cells (%)” value (HEK-293T [1]; [5]) was 27% and the “Population Normal (%)” value (HEK-293T [1]; [5]) was 81%. For the same compound, the “Population Pyknosed Nuclei (%)” value (HEK-293T [1]; [5]) was 77%, the “Population Tubulin-Different-Phenotype (%)” value (HEK-293T [1]; [5]) was 94% and the “Total Cell Count” value (HEK-293T [1]; [5]) was 269. For the same compound, the “Population Apoptotic (%)” value (HEK-293T [1]; [6]) was 64%, the “Population Fragmented Nuclei (%)” value (HEK-293T [1]; [6]) was 7% and the “Population Healthy Nuclei (%)” value (HEK-293T [1]; [6]) was 6%. For the same compound, the “Population Hoechst High Intensity Objects (%)” value (HEK-293T [1]; [6]) was 6%, the “Population Membrane Permeable-Phenotype (%)” value (HEK-293T [1]; [6]) was 27% and the “Population Mitochondria Different-Phenotype (%)” value (HEK-293T [1]; [6]) was 54%. The “Population Mitotic Cells (%)” value (HEK-293T [1]; [6]) was 35%, the “Population Normal (%)” value (HEK-293T [1]; [6]) was 93% and the “Population Pyknosed Nuclei (%)” value (HEK-293T [1]; [6]) was 85%. For the same compound, the “Population Tubulin-Different-Phenotype (%)” value (HEK-293T [1]; [6]) was 72%, the “Total Cell Count” value (HEK-293T [1]; [6]) was 172 and the “Population Apoptotic (%)” value (HEK-293T [1]; [7]) was 47%. For the same compound, the “Population Fragmented Nuclei (%)” value (HEK-293T [1]; [7]) was 13%, the “Population Healthy Nuclei (%)” value (HEK-293T [1]; [7]) was 10% and the “Population Hoechst High Intensity Objects (%)” value (HEK-293T [1]; [7]) was 22%. For the same compound, the “Population Mitochondria Different-Phenotype (%)” value (HEK-293T [1]; [7]) was 78%, the “Population Mitotic Cells (%)” value (HEK-293T [1]; [7]) was 52% and the “Population Normal (%)” value (HEK-293T [1]; [7]) was 77%. For the same compound, the “Population Pyknosed Nuclei (%)” value (HEK-293T [1]; [7]) was 76%, the “Population Tubulin-Different-Phenotype (%)” value (HEK-293T [1]; [7]) was 86% and the “Total Cell Count” value (HEK-293T [1]; [7]) was 293. The “Population Apoptotic (%)” value (HEK-293T [1]; [8]) was 53%, the “Population Fragmented Nuclei (%)” value (HEK-293T [1]; [8]) was 9% and the “Population Healthy Nuclei (%)” value (HEK-293T [1]; [8]) was 26%. For the same compound, the “Population Hoechst High Intensity Objects (%)” value (HEK-293T [1]; [8]) was 15%, the “Population Membrane Permeable-Phenotype (%)” value (HEK-293T [1]; [8]) was 13% and the “Population Mitochondria Different-Phenotype (%)” value (HEK-293T [1]; [8]) was 59%. The “Population Mitotic Cells (%)” value (HEK-293T [1]; [8]) was 46%, the “Population Normal (%)” value (HEK-293T [1]; [8]) was 84% and the “Population Pyknosed Nuclei (%)” value (HEK-293T [1]; [8]) was 64%. The “Population Tubulin-Different-Phenotype (%)” value (HEK-293T [1]; [8]) was 64%, the “Total Cell Count” value (HEK-293T [1]; [8]) was 168 and the “Population Apoptotic (%)” value (HEK-293T [1]; [9]) was 63%. The “Population Fragmented Nuclei (%)” value (HEK-293T [1]; [9]) was 18%, the “Population Healthy Nuclei (%)” value (HEK-293T [1]; [9]) was 8% and the “Population Hoechst High Intensity Objects (%)” value (HEK-293T [1]; [9]) was 17%. For the same compound, the “Population Membrane Permeable-Phenotype (%)” value (HEK-293T [1]; [9]) was 10%, the “Population Mitochondria Different-Phenotype (%)” value (HEK-293T [1]; [9]) was 100% and the “Population Mitotic Cells (%)” value (HEK-293T [1]; [9]) was 36%. The “Population Normal (%)” value (HEK-293T [1]; [9]) was 82%, the “Population Pyknosed Nuclei (%)” value (HEK-293T [1]; [9]) was 73% and the “Population Tubulin-Different-Phenotype (%)” value (HEK-293T [1]; [9]) was 90%. The “Total Cell Count” value (HEK-293T [1]; [9]) was 291, the “Population Apoptotic (%)” value (HEK-293T [1]; [10]) was 65% and the “Population Fragmented Nuclei (%)” value (HEK-293T [1]; [10]) was 11%. The “Population Healthy Nuclei (%)” value (HEK-293T [1]; [10]) was 11%, the “Population Hoechst High Intensity Objects (%)” value (HEK-293T [1]; [10]) was 16% and the “Population Membrane Permeable-Phenotype (%)” value (HEK-293T [1]; [10]) was 23%. The “Population Mitochondria Different-Phenotype (%)” value (HEK-293T [1]; [10]) was 70%, the “Population Mitotic Cells (%)” value (HEK-293T [1]; [10]) was 34% and the “Population Normal (%)” value (HEK-293T [1]; [10]) was 83%. For the same compound, the “Population Pyknosed Nuclei (%)” value (HEK-293T [1]; [10]) was 76%, the “Population Tubulin-Different-Phenotype (%)” value (HEK-293T [1]; [10]) was 88% and the “Total Cell Count” value (HEK-293T [1]; [10]) was 175. The “Population Apoptotic (%)” value (HEK-293T [1]; [11]) was 56%, the “Population Fragmented Nuclei (%)” value (HEK-293T [1]; [11]) was 23% and the “Population Healthy Nuclei (%)” value (HEK-293T [1]; [11]) was 4%. The “Population Hoechst High Intensity Objects (%)” value (HEK-293T [1]; [11]) was 22%, the “Population Membrane Permeable-Phenotype (%)” value (HEK-293T [1]; [11]) was 9% and the “Population Mitochondria Different-Phenotype (%)” value (HEK-293T [1]; [11]) was 72%. For the same compound, the “Population Mitotic Cells (%)” value (HEK-293T [1]; [11]) was 43%, the “Population Normal (%)” value (HEK-293T [1]; [11]) was 77% and the “Population Pyknosed Nuclei (%)” value (HEK-293T [1]; [11]) was 71%. The “Population Tubulin-Different-Phenotype (%)” value (HEK-293T [1]; [11]) was 63%, the “Total Cell Count” value (HEK-293T [1]; [11]) was 297 and the “Population Apoptotic (%)” value (HEK-293T [1]; [12]) was 50%. The “Population Fragmented Nuclei (%)” value (HEK-293T [1]; [12]) was 12%, the “Population Healthy Nuclei (%)” value (HEK-293T [1]; [12]) was 55% and the “Population Hoechst High Intensity Objects (%)” value (HEK-293T [1]; [12]) was 14%. For the same compound, the “Population Membrane Permeable-Phenotype (%)” value (HEK-293T [1]; [12]) was 7%, the “Population Mitochondria Different-Phenotype (%)” value (HEK-293T [1]; [12]) was 63% and the “Population Mitotic Cells (%)” value (HEK-293T [1]; [12]) was 50%. The “Population Normal (%)” value (HEK-293T [1]; [12]) was 85%, the “Population Pyknosed Nuclei (%)” value (HEK-293T [1]; [12]) was 31% and the “Population Tubulin-Different-Phenotype (%)” value (HEK-293T [1]; [12]) was 88%. The “Total Cell Count” value (HEK-293T [1]; [12]) was 185, the “Population Apoptotic (%)” value (HEK-293T [1]; [13]) was 55% and the “Population Fragmented Nuclei (%)” value (HEK-293T [1]; [13]) was 29%. The “Population Healthy Nuclei (%)” value (HEK-293T [1]; [13]) was 7%, the “Population Hoechst High Intensity Objects (%)” value (HEK-293T [1]; [13]) was 17% and the “Population Membrane Permeable-Phenotype (%)” value (HEK-293T [1]; [13]) was 0%. The “Population Mitochondria Different-Phenotype (%)” value (HEK-293T [1]; [13]) was 94%, the “Population Mitotic Cells (%)” value (HEK-293T [1]; [13]) was 44% and the “Population Normal (%)” value (HEK-293T [1]; [13]) was 82%. For the same compound, the “Population Pyknosed Nuclei (%)” value (HEK-293T [1]; [13]) was 63%, the “Population Tubulin-Different-Phenotype (%)” value (HEK-293T [1]; [13]) was 84% and the “Total Cell Count” value (HEK-293T [1]; [13]) was 307. The “Population Apoptotic (%)” value (HEK-293T [1]; [14]) was 78%, the “Population Fragmented Nuclei (%)” value (HEK-293T [1]; [14]) was 10% and the “Population Healthy Nuclei (%)” value (HEK-293T [1]; [14]) was 18%. The “Population Hoechst High Intensity Objects (%)” value (HEK-293T [1]; [14]) was 22%, the “Population Membrane Permeable-Phenotype (%)” value (HEK-293T [1]; [14]) was 8% and the “Population Mitochondria Different-Phenotype (%)” value (HEK-293T [1]; [14]) was 80%. The “Population Mitotic Cells (%)” value (HEK-293T [1]; [14]) was 21%, the “Population Normal (%)” value (HEK-293T [1]; [14]) was 77% and the “Population Pyknosed Nuclei (%)” value (HEK-293T [1]; [14]) was 71%. The “Population Tubulin-Different-Phenotype (%)” value (HEK-293T [1]; [14]) was 88%, the “Total Cell Count” value (HEK-293T [1]; [14]) was 177 and the “Growth Rate” value (HEK-293T [2]; [15]) was 0. For the same compound, the “Growth Rate” value (HEK-293T [2]; [16]) was 0, the “Growth Rate” value (HEK-293T [2]; [17]) was 0 and the “Growth Rate” value (HEK-293T [2]; [18]) was 0. The “Growth Rate” value (Fibroblast; 0 h, replicate number 2, timepoint 0 hours) was 0, the “Growth Rate” value (Fibroblast; [15]) was 0 and the “Growth Rate” value (Fibroblast; [16]) was 0. For the same compound, the “Growth Rate” value (Fibroblast; [17]) was 0 and the “Growth Rate” value (Fibroblast; [18]) was 0.

Reference: ChEMBL document CHEMBL4689842, “EUbOPEN Chemogenomics Library wave 1” (2021)
